{"source": "paper PMC4191588", "about": "(Journal of Medicinal Chemistry, 2014)", "key": {"H1299 cells": {"system": "H1299 cells", "test": "Colony formation assay in H1299 cells", "format": "cell-based, human", "conditions": "for effect on cell survival (in words) / reduction of colony formation: H1299 cells, 5 μM, 7 days; for reduction of colony formation: relative to DMSO"}, "451 kinases": {"system": "451 kinases", "conditions": "cited from earlier work"}, "small panel of DUBs": {"system": "small panel of DUBs", "conditions": "cited from earlier work"}, "Ub-PCNA in H1299 cells": {"system": "Ub-PCNA in H1299 cells", "test": "Western blot of monoubiquitinated PCNA", "format": "cell-based, human", "conditions": "4 hr; for change in Ub-PCNA (in words): H1299 cells, 1, 5, and 25 µM; for lowest concentration at which an increase in Ub-PCNA was observed: H1299 cells"}, "USP1/UAF1": {"molecular_target": "USP1/UAF1 (Homo sapiens, UniProt O94782)", "sequence (O94782 whole entry)": "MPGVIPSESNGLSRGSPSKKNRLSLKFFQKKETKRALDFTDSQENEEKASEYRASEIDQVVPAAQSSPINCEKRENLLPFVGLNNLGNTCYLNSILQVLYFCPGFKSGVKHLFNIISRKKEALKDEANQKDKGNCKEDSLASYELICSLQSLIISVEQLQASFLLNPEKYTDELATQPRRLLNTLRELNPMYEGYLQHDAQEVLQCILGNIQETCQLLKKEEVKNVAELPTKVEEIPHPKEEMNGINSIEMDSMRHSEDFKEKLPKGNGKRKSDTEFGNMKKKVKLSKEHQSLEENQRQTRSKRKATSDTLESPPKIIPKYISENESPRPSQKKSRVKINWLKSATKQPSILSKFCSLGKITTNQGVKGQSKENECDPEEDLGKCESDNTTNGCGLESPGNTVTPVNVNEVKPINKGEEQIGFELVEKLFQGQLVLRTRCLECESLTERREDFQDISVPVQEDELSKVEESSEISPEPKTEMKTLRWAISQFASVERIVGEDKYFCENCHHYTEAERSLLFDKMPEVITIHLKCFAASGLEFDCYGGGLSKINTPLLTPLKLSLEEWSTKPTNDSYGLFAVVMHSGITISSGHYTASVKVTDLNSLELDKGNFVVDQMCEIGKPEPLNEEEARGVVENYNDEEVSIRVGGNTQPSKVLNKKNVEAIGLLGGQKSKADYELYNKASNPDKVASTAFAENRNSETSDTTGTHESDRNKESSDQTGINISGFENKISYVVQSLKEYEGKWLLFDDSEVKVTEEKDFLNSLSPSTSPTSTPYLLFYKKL", "sequence (Q8TAF3 whole entry partner)": "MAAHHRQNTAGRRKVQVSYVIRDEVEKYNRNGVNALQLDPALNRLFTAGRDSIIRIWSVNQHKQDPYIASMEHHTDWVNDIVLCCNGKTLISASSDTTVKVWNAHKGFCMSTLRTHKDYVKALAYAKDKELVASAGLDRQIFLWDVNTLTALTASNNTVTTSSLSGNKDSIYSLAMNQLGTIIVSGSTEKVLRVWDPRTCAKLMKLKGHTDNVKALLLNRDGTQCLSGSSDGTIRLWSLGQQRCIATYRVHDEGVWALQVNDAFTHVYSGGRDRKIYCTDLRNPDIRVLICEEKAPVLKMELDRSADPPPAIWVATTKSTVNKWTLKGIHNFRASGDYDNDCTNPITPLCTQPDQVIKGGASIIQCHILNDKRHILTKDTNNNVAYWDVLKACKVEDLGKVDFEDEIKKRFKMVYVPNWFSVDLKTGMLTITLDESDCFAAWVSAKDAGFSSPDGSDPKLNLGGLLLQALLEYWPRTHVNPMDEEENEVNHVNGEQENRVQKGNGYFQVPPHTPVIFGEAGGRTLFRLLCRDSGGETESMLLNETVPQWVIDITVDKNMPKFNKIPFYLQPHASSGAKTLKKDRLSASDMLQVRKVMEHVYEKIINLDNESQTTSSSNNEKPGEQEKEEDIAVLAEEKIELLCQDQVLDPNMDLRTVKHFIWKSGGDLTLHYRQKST", "test": "USP1/UAF1 quantitative high-throughput screening", "format": "biochemical"}, "Mouse plasma stability": {"test": "Mouse plasma stability", "format": "in vitro ADME"}, "[1]": {"test": "Preliminary in vivo PK studies"}, "Ca^2+ channel": {"system": "Ca^2+ channel", "test": "CEREP LeadProfilingScreen2 radioligand binding", "conditions": "10 μM, duplicate", "outline": "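Test compound run at 10 μM in a commercial lead-profiling panel of 80 GPCRs, ion channels and transporters.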"}, "[2]": {"test": "Aqueous chemical stability", "format": "physicochemical", "conditions": "aqueous solution at room temperature"}, "Caco-2": {"system": "Caco-2", "test": "Caco-2 permeability", "format": "in vitro ADME"}}}
{"compound": "FC(F)(F)c1ccccc1-c1nc(NCc2cccs2)c2ccccc2n1", "note": "[Compound 1, N-(Thiophen-2-ylmethyl)-2-(2-(trifluoromethyl)phenyl)quinazolin-4-amine]", "values": [{"measurement": "effect on cell survival (in words)", "setting": "H1299 cells", "value": "minimal"}, {"measurement": "appreciable inhibition among 451 kinases", "setting": "451 kinases", "value": "only one of 451 kinases"}, {"measurement": "activity against a small panel of DUBs", "setting": "small panel of DUBs", "value": "no significant activity"}, {"measurement": "change in Ub-PCNA (in words)", "setting": "Ub-PCNA in H1299 cells", "value": "dose-dependent increase in Ub-PCNA"}]}
{"compound": "FC(F)(F)c1cccc(-c2nc(NCc3ccc(-c4cccnc4)cc3)c3ccccc3n2)c1", "note": "[Compound 22]", "values": [{"measurement": "activity toward USP1/UAF1 (in words)", "setting": "USP1/UAF1", "value": "inactivity"}]}
{"compound": "FC(F)(F)c1ccc(-c2nc(NCc3ccc(-c4cccnc4)cc3)c3ccccc3n2)cc1", "note": "[Compound 23]", "values": [{"measurement": "activity toward USP1/UAF1 (in words)", "setting": "USP1/UAF1", "value": "inactivity"}]}
{"compound": "CC(C)c1ccccc1-c1nc(NCc2ccc(-c3cccnc3)cc2)c2occc2n1", "note": "[Compound 48, 2-(2-Isopropylphenyl)-N-(4-(pyridin-3-yl)benzyl)furo[3,2-d]pyrimidin-4-amine]", "values": [{"measurement": "reduction of colony formation", "setting": "H1299 cells", "value": "greater than 70%"}]}
{"compound": "COc1cnc(-c2ccccc2C(C)C)nc1NCc1ccc(-c2cccnc2)cc1", "note": "[Compound 49, 2-(2-Isopropylphenyl)-5-methoxy-N-(4-(pyridin-3-yl)benzyl)pyrimidin-4-amine]", "values": [{"measurement": "reduction of colony formation", "setting": "H1299 cells", "value": "greater than 70%"}]}
{"compound": "Cc1cnc(-c2ccccc2C(C)C)nc1NCC1CCN(C)CC1", "note": "[Compound 58]", "values": [{"measurement": "activity toward USP1/UAF1 (in words)", "setting": "USP1/UAF1", "value": "complete loss of activity"}]}
{"compound": "Cc1cnc(-c2ccccc2C(C)C)nc1NCC1CCN(c2cccnc2)CC1", "note": "[Compound 64, 2-(2-Isopropylphenyl)-5-methyl-N-((1-(pyridin-3-yl)piperidin-4-yl)methyl)pyrimidin-4-amine]", "values": [{"measurement": "reduction of colony formation", "setting": "H1299 cells", "value": "greater than 70%"}, {"measurement": "change in Ub-PCNA (in words)", "setting": "Ub-PCNA in H1299 cells", "value": "dose-dependent increase in Ub-PCNA"}, {"measurement": "lowest concentration at which an increase in Ub-PCNA was observed", "setting": "Ub-PCNA in H1299 cells", "value": 1, "unit": "µM"}]}
{"compound": "Cc1cnc(-c2ccccc2C(C)C)nc1NCc1ccc(-n2ccnc2)cc1", "note": "[Compound 69, N-(4-(1H-Imidazol-1-yl)benzyl)-2-(2-isopropylphenyl)-5-methylpyrimidin-4-amine]", "values": [{"measurement": "reduction of colony formation", "setting": "H1299 cells", "value": "greater than 70%"}]}
{"compound": "Cc1cnc(-c2ccccc2C(C)C)nc1NCc1ccc(-n2ccnn2)cc1", "note": "[Compound 70, N-(4-(1H-1,2,3-Triazol-1-yl)benzyl)-5-methyl-2-(2-isopropylphenyl)pyrimidin-4-amine]", "values": [{"measurement": "stability in mouse plasma (in words)", "setting": "Mouse plasma stability", "value": "stable"}, {"measurement": "clearance", "setting": "[1]", "value": "> 70", "unit": "mL/min/kg"}, {"measurement": "inhibition of Ca^2+ channel", "setting": "Ca^2+ channel", "value": "> 50", "unit": "%"}, {"measurement": "stability in PBS buffer, assay buffer, pH 2, pH 9 (in words)", "setting": "[2]", "value": "stable"}, {"measurement": "Caco-2 (A→B) Papp", "setting": "Caco-2", "value": "22.98 10^–6 cm/s"}, {"measurement": "reduction of colony formation", "setting": "H1299 cells", "value": "greater than 70%"}, {"measurement": "change in Ub-PCNA (in words)", "setting": "Ub-PCNA in H1299 cells", "value": "dose-dependent increase in Ub-PCNA"}, {"measurement": "lowest concentration at which an increase in Ub-PCNA was observed", "setting": "Ub-PCNA in H1299 cells", "value": 1, "unit": "µM"}]}
{"compound": "Cc1cnc(-c2ccccc2C2COC2)nc1NCc1ccc(-c2cccnc2)cc1", "note": "[Compound 72, 5-methyl-2-(2-(oxetan-3-yl)phenyl)-N-(4-(pyridin-3-yl)benzyl)pyrimidin-4-amine]", "values": [{"measurement": "activity toward USP1/UAF1 (in words)", "setting": "USP1/UAF1", "value": "lost all activity"}]}
{"compound": "Cc1cnc(-c2ccccc2C2COC2)nc1NCc1ccc(-n2ccnn2)cc1", "note": "[Compound 77, N-(4-(1H-1,2,3-Triazol-1-yl)benzyl)-5-methyl-2-(2-(oxetan-3-yl)phenyl)pyrimidin-4-amine]", "values": [{"measurement": "activity toward USP1/UAF1 (in words)", "setting": "USP1/UAF1", "value": "lost all activity"}, {"measurement": "effect on cell survival (in words)", "setting": "H1299 cells", "value": "no effect"}, {"measurement": "EC50", "setting": "H1299 cells; Homo sapiens, NCI-H1299, read-out: EC50 cell survival (colony formation)", "value": "> 25", "unit": "µM"}]}
